Reference: publication PMC9290503 (British Journal of Clinical Pharmacology, 2021)

Columns and labels:
Assay type in all cases: in vivo, human
[1] = Study 1001 single-rising-dose plasma pharmacokinetics; conditions: for AUC0–24, mean (CV%) / AUC0–∞, mean (CV%) / t max, median (range) / t ½z, mean (CV%): plasma, Study 1001
[2] = Study 1001 single-dose urine pharmacokinetics; conditions: for Aet, mean (CV%) / CLR, mean (CV%) / fe,t, mean (CV%): urine, Study 1001
[3] = Study 1003 SRD cohort plasma pharmacokinetics; conditions: fasted
Procedure, shortened: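 Healthy women received a single oral 120 mg dose, then 160 mg after a washout of at least 14 days (placebo-controlled). Plasma was sampled pre-dose and at 0.25–72 h. Free base was measured by validated UPLC–MS/MS after protein precipitation (calibration 0.5–1000 ng mL−1). Noncompartmental parameters used actual sampling times, with values below LLOQ set to zero.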

[4] = Study 1003 MRD cohorts plasma pharmacokinetics
[5] = plasma, 20 mg q.d., Japanese, Day 1
[6] = plasma, 20 mg q.d., Japanese, Day 10

Cl.O=C(NC1CCOCC1)c1csc([C@@H]2C[C@H]2NCC2CC2)c1 [TAK‐418]
t ½z ([1]; healthy volunteers, across both studies and doses): 3.13 to 5.36 h
AUC0–24, mean (CV%) ([1]; single oral dose 5 mg): 89.3 (41.1) h*ng mL^−1
AUC0–∞, mean (CV%) ([1]; single oral dose 5 mg): 92.2 (43.3) h*ng mL^−1
t max, median (range) ([1]; single oral dose 5 mg): 1.00 (0.98–1.02) h
t ½z, mean (CV%) ([1]; single oral dose 5 mg): 3.133 (14.8) h
AUC0–24, mean (CV%) ([1]; single oral dose 15 mg): 295.8 (21.5) h*ng mL^−1
AUC0–∞, mean (CV%) ([1]; single oral dose 15 mg): 302.2 (21.8) h*ng mL^−1
t max, median (range) ([1]; single oral dose 15 mg): 1.00 (1.00–2.00) h
t ½z, mean (CV%) ([1]; single oral dose 15 mg): 4.375 (9.0) h
AUC0–24, mean (CV%) ([1]; single oral dose 30 mg, fasted): 646.3 (7.9) h*ng mL^−1
AUC0–∞, mean (CV%) ([1]; single oral dose 30 mg, fasted): 661.3 (7.9) h*ng mL^−1
t max, median (range) ([1]; single oral dose 30 mg, fasted): 1.00 (0.50–1.00) h
t ½z, mean (CV%) ([1]; single oral dose 30 mg, fasted): 4.772 (11.0) h
AUC0–24, mean (CV%) ([1]; single oral dose 40 mg): 690.2 (24.0) h*ng mL^−1
AUC0–∞, mean (CV%) ([1]; single oral dose 40 mg): 700.0 (24.5) h*ng mL^−1
t max, median (range) ([1]; single oral dose 40 mg): 1.25 (1.00–1.52) h
t ½z, mean (CV%) ([1]; single oral dose 40 mg): 3.868 (12.7) h
AUC0–24, mean (CV%) ([1]; single oral dose 60 mg): 1553.5 (29.4) h*ng mL^−1
AUC0–∞, mean (CV%) ([1]; single oral dose 60 mg): 1584.3 (29.9) h*ng mL^−1
t max, median (range) ([1]; single oral dose 60 mg): 1.00 (1.00–1.00) h
t ½z, mean (CV%) ([1]; single oral dose 60 mg): 4.220 (14.9) h
renal clearance ([2]; 20–160 mg dose range, single dose (Tables 3 and 4)): 5.81 to 8.68 L/h
recovered unchanged from urine ([2]; after 20–160 mg dosing, single dose (Tables 3 and 4)): 13.3–19.5%
Aet, mean (CV%) ([2]; single oral dose 30 mg, fasted): 5.708 (13.0) mg
CLR, mean (CV%) ([2]; single oral dose 30 mg, fasted): 8.683 (16.3) L h^−1
fe,t, mean (CV%) ([2]; single oral dose 30 mg, fasted): 19.022 (13.0) %
Aet, mean (CV%) ([2]; single oral dose 40 mg): 5.333 (18.8) mg
CLR, mean (CV%) ([2]; single oral dose 40 mg): 8.173 (38.1) L h^−1
fe,t, mean (CV%) ([2]; single oral dose 40 mg): 13.335 (18.8) %
Aet, mean (CV%) ([2]; single oral dose 60 mg): 11.677 (35.2) mg
CLR, mean (CV%) ([2]; single oral dose 60 mg): 7.242 (13.4) L h^−1
fe,t, mean (CV%) ([2]; single oral dose 60 mg): 19.472 (35.2) %
recovered unchanged from urine ([2]; within 24 hours): Approximately 20%
AUC0–24, mean (CV%) ([3]; single oral dose 120 mg): 3737.2 (19.9) h*ng mL^−1
AUC0–∞, mean (CV%) ([3]; single oral dose 120 mg): 3828.3 (20.6) h*ng mL^−1
C max, mean (CV%) ([3]; single oral dose 120 mg): 727.8 (20.0) ng mL^−1
t max, median (range) ([3]; single oral dose 120 mg): 1.50 (1.00–1.50) h
t ½z, mean (CV%) ([3]; single oral dose 120 mg): 5.188 (9.9) h
AUC0–24, mean (CV%) ([3]; single oral dose 160 mg): 4350.0 (31.0) h*ng mL^−1
AUC0–∞, mean (CV%) ([3]; single oral dose 160 mg): 4466.8 (31.7) h*ng mL^−1
C max, mean (CV%) ([3]; single oral dose 160 mg): 796.3 (36.2) ng mL^−1
t max, median (range) ([3]; single oral dose 160 mg): 1.25 (1.00–2.00) h
t ½z, mean (CV%) ([3]; single oral dose 160 mg): 4.847 (14.1) h
PK linearity point estimate, Day 10 AUC0–24 compared with Day 1 AUC0–∞ ([4]; 20 mg q.d.): 1.29
AUC0–24, Japanese vs non‐Japanese participants ([4]; 20 mg, Day 1): 1.21 fold
AUC0–24, Japanese compared with non‐Japanese participants ([4]; 20 mg, Day 10 steady state): approximately the same
PK linearity point estimate, Day 10 AUC0–24 compared with Day 1 AUC0–∞ ([4]; 60 mg q.d.): 1.13
PK linearity point estimate, Day 10 AUC0–24 compared with Day 1 AUC0–∞ ([4]; 160 mg q.d.): 1.06
mean terminal disposition phase half‐life (t ½z) at steady state ([4]; 20–160 mg q.d.): 4.35 to 5.36 h
median t max at steady state ([4]; Day 10, 20–160 mg q.d.): 1.00 to 1.26 h
AUC0–24, mean (CV%) [4, 5]: 610.3 (14.4) h*ng mL^−1
AUC0–∞, mean (CV%) [4, 5]: 619.0 (14.8) h*ng mL^−1
C max, mean (CV%) [4, 5]: 154.7 (6.0) ng mL^−1
t max, median (range) [4, 5]: 1.00 (0.50–1.50) h
AUC0–24, mean (CV%) [4, 6]: 677.3 (10.9) h*ng mL^−1
C max, mean (CV%) [4, 6]: 171.3 (6.0) ng mL^−1
t max, median (range) [4, 6]: 1.00 (1.00–1.50) h
t ½z, mean (CV%) [4, 6]: 4.350 (14.4) h
AUC0–24, mean (CV%) ([4]; plasma, 20 mg q.d., non‐Japanese, Day 1): 503.3 (32.9) h*ng mL^−1
